In ChEMBL document CHEMBL1125337, “Synthesis and antibacterial activity of a series of basic amides of teicoplanin and deglucoteicoplanin with polyamines” (J Med Chem, 1992):
In brackets after ≈: the same amount, converted by molar mass.

Tests used:
Streptococcus pyogenes [1] = experiment: Efficacy of compound administered perorally against Streptococcus pyogenes L 49 Septicemia in mouse; format: functional; conditions: po
Procedure, shortened: (§1)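 Mice were infected intraperitoneally with about 10^5 Strep. pyogenes L 49 cells, about 100 times the 50% lethal dose. Groups of 5–8 mice were treated once right after challenge, by the route stated in the line. ED50 (mg/kg) was derived from percentage survival at each dose on day 7 (Spearman-Kärber).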

Staphylococcus aureus = experiment: Minimum inhibitory concentration against Staphylococcus aureus L 165; format: functional
Procedure, shortened: (§2)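 MIC (µg/mL) by microbroth dilution in Iso-Sensitest broth; final inoculum 10^4 cfu/mL; 24 h at 37 °C in air.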

Enterococcus faecalis = experiment: Minimum inhibitory concentration against Enterococcus faecalis ATCC 7080; format: functional
Procedure, shortened: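 Microbroth dilution MIC (µg/mL), final inoculum 10^4 cfu/mL, incubated 24 h at 37 °C in air.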

[2] = system: Staphylococcus epidermidis; experiment: Minimum inhibitory concentration against Staphylococcus epidermidis ATCC 12228; format: functional; procedure, shortened: as §2
[3] = system: Staphylococcus haemolyticus; experiment: Minimum inhibitory concentration against Staphylococcus haemolyticus L 602; format: functional; procedure, shortened: as §2
Streptococcus pyogenes [4] = experiment: Efficacy of compound administered subcutaneously against Streptococcus pyogenes L 49 Septicemia in mouse; format: functional; conditions: sc; procedure, shortened: as §1
Streptococcus pyogenes [5] = experiment: Minimum inhibitory concentration against Streptococcus pyogenes L 49; format: functional
Procedure, shortened: (§3)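 MIC (µg/mL) by microbroth dilution in Todd-Hewitt broth, final inoculum 10^4 cfu/mL, incubated 24 h at 37 °C in air.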

Streptococcus pneumoniae = experiment: Minimum inhibitory concentration against Streptococcus pneumoniae L 44; format: functional; procedure, shortened: as §3
[6] = Association constant to Ac2-L-Lys-D-Ala-D-Ala determined at pH 9; Value ranges from (9.5E4-3.5E5)
Proteus vulgaris = experiment: Minimum inhibitory concentration against Proteus vulgaris ATCC 881; format: functional; procedure, shortened: as §2
Escherichia coli = experiment: Minimum inhibitory concentration against Escherichia coli L 47; format: functional; procedure, shortened: as §2
[7] = Association constant to Ac2-L-Lys-D-Ala-D-Ala determined at pH 9; Value ranges from 5E4-7.5E4
Pseudomonas aeruginosa = experiment: Minimum inhibitory concentration against Pseudomonas aeruginosa ATCC 10145; format: functional; procedure, shortened: as §2
Streptococcus pyogenes [8] = experiment: Minimum inhibitory concentration of compound was determined against Streptococcus pyogenes L 49 in mouse; format: functional

Row | MIC (Staphylococcus aureus) | MIC (Enterococcus faecalis) | MIC [2] | MIC (Streptococcus pyogenes [5]) | MIC (Streptococcus pneumoniae) | Ka [6] | MIC (Proteus vulgaris) | MIC (Escherichia coli) | Ka [7] | MIC (Pseudomonas aeruginosa) | MIC (Streptococcus pyogenes [8]) | Structure (SMILES) | ED50 (Streptococcus pyogenes [1]) | MIC [3] | ED50 (Streptococcus pyogenes [4])
1 | 0.125 µg/mL (≈ 0.0606 µM) | 0.125 µg/mL (≈ 0.0606 µM) | 0.063 µg/mL (≈ 0.0305 µM) | 0.063 µg/mL (≈ 0.0305 µM) | 0.125 µg/mL (≈ 0.0606 µM) | 350000 M⁻¹ |  |  |  |  |  | CC(=O)N[C@@H]1[C@H](O[C@@H]2c3ccc(c(Cl)c3)Oc3cc4cc(c3O[C@@H]3O[C@@H](CO)[C@@H](O)[C@H](O)[C@@H]3NC(=O)CCCCCCC(C)C)Oc3ccc(cc3Cl)C[C@H]3NC(=O)[C@H](N)c5ccc(O)c(c5)Oc5cc(O)cc(c5)[C@H](NC3=O)C(=O)N[C@H]4C(=O)N[C@H]3C(=O)N[C@@H]2C(=O)N[C@H](C(=O)NCCCNCCCCNCCCN)c2cc(O)cc(O[C@H]4O[C@H](CO)[C@@H](O)[C@@H](O)[C@@H]4O)c2-c2cc3ccc2O)O[C@@H](CO)[C@@H](O)[C@@H]1O | 81 mg/kg | 0.125 µg/mL (≈ 0.0606 µM) | 0.03 mg/kg
2 | 0.125 µg/mL (≈ 0.0623 µM) | 0.063 µg/mL (≈ 0.0314 µM) | 0.063 µg/mL (≈ 0.0314 µM) | 0.063 µg/mL (≈ 0.0314 µM) | 0.063 µg/mL (≈ 0.0314 µM) | 350000 M⁻¹ |  |  |  |  |  | CC(=O)N[C@@H]1[C@H](O[C@@H]2c3ccc(c(Cl)c3)Oc3cc4cc(c3O[C@@H]3O[C@@H](CO)[C@@H](O)[C@H](O)[C@@H]3NC(=O)CCCCCCC(C)C)Oc3ccc(cc3Cl)C[C@H]3NC(=O)[C@H](N)c5ccc(O)c(c5)Oc5cc(O)cc(c5)[C@H](NC3=O)C(=O)N[C@H]4C(=O)N[C@H]3C(=O)N[C@@H]2C(=O)N[C@H](C(=O)NCCN(CCN)CCN)c2cc(O)cc(O[C@H]4O[C@H](CO)[C@@H](O)[C@@H](O)[C@@H]4O)c2-c2cc3ccc2O)O[C@@H](CO)[C@@H](O)[C@@H]1O | 58 mg/kg | 0.125 µg/mL (≈ 0.0623 µM) | 0.04 mg/kg
3 | 0.25 µg/mL (≈ 0.118 µM) | 0.125 µg/mL (≈ 0.059 µM) | 0.063 µg/mL (≈ 0.0297 µM) | 0.063 µg/mL (≈ 0.0297 µM) | 0.125 µg/mL (≈ 0.059 µM) | 350000 M⁻¹ |  |  |  |  |  | CC(=O)N[C@@H]1[C@H](O[C@@H]2c3ccc(c(Cl)c3)Oc3cc4cc(c3O[C@@H]3O[C@@H](CO)[C@@H](O)[C@H](O)[C@@H]3NC(=O)CCCCCCC(C)C)Oc3ccc(cc3Cl)C[C@H]3NC(=O)[C@H](N)c5ccc(O)c(c5)Oc5cc(O)cc(c5)[C@H](NC3=O)C(=O)N[C@H]4C(=O)N[C@H]3C(=O)N[C@@H]2C(=O)N[C@H](C(=O)NCCCN2CCCCN(CCCN)CCCC2)c2cc(O)cc(O[C@H]4O[C@H](CO)[C@@H](O)[C@@H](O)[C@@H]4O)c2-c2cc3ccc2O)O[C@@H](CO)[C@@H](O)[C@@H]1O | 60 mg/kg | 0.125 µg/mL (≈ 0.059 µM) | 0.06 mg/kg
4 | 0.25 µg/mL (≈ 0.119 µM) | 0.125 µg/mL (≈ 0.0597 µM) | 0.063 µg/mL (≈ 0.0301 µM) | 0.063 µg/mL (≈ 0.0301 µM) | 0.125 µg/mL (≈ 0.0597 µM) | 350000 M⁻¹ |  |  |  |  |  | CC(=O)N[C@@H]1[C@H](O[C@@H]2c3ccc(c(Cl)c3)Oc3cc4cc(c3O[C@@H]3O[C@@H](CO)[C@@H](O)[C@H](O)[C@@H]3NC(=O)CCCCCCC(C)C)Oc3ccc(cc3Cl)C[C@H]3NC(=O)[C@H](N)c5ccc(O)c(c5)Oc5cc(O)cc(c5)[C@H](NC3=O)C(=O)N[C@H]4C(=O)N[C@H]3C(=O)N[C@@H]2C(=O)N[C@H](C(=O)NCCNCCNCCNCCNCCN)c2cc(O)cc(O[C@H]4O[C@H](CO)[C@@H](O)[C@@H](O)[C@@H]4O)c2-c2cc3ccc2O)O[C@@H](CO)[C@@H](O)[C@@H]1O | 112 mg/kg | 0.125 µg/mL (≈ 0.0597 µM) | 0.08 mg/kg
5 | 0.063 µg/mL (≈ 0.0491 µM) | 0.125 µg/mL (≈ 0.0973 µM) | 0.063 µg/mL (≈ 0.0491 µM) | 0.125 µg/mL (≈ 0.0973 µM) | 0.125 µg/mL (≈ 0.0973 µM) |  | 64 µg/mL (≈ 49.8 µM) | 8 µg/mL (≈ 6.23 µM) | 75000 M⁻¹ | 64 µg/mL (≈ 49.8 µM) |  | NCCNCCNC(=O)[C@H]1NC(=O)[C@H]2NC(=O)[C@H](NC(=O)[C@@H]3NC(=O)[C@H]4NC(=O)[C@@H](Cc5ccc(c(Cl)c5)Oc5cc3cc(c5O)Oc3ccc(cc3Cl)[C@H]2O)NC(=O)[C@H](N)c2ccc(O)c(c2)Oc2cc(O)cc4c2)c2ccc(O)c(c2)-c2c(O)cc(O)cc21 |  | 0.125 µg/mL (≈ 0.0973 µM) | 
6 | 0.125 µg/mL (≈ 0.0623 µM) | 0.125 µg/mL (≈ 0.0623 µM) | 0.063 µg/mL (≈ 0.0314 µM) | 0.063 µg/mL (≈ 0.0314 µM) | 0.125 µg/mL (≈ 0.0623 µM) | 350000 M⁻¹ |  |  |  |  |  | CC(=O)N[C@@H]1[C@H](O[C@@H]2c3ccc(c(Cl)c3)Oc3cc4cc(c3O[C@@H]3O[C@@H](CO)[C@@H](O)[C@H](O)[C@@H]3NC(=O)CCCCCCC(C)C)Oc3ccc(cc3Cl)C[C@H]3NC(=O)[C@H](N)c5ccc(O)c(c5)Oc5cc(O)cc(c5)[C@H](NC3=O)C(=O)N[C@H]4C(=O)N[C@H]3C(=O)N[C@@H]2C(=O)N[C@H](C(=O)NCCCNCCCCN)c2cc(O)cc(O[C@H]4O[C@H](CO)[C@@H](O)[C@@H](O)[C@@H]4O)c2-c2cc3ccc2O)O[C@@H](CO)[C@@H](O)[C@@H]1O | 81 mg/kg | 0.125 µg/mL (≈ 0.0623 µM) | 0.05 mg/kg
7 | 0.25 µg/mL (≈ 0.127 µM) | 0.125 µg/mL (≈ 0.0636 µM) | 0.063 µg/mL (≈ 0.0321 µM) | 0.063 µg/mL (≈ 0.0321 µM) | 0.125 µg/mL (≈ 0.0636 µM) | 350000 M⁻¹ |  |  |  |  |  | CC(=O)N[C@@H]1[C@H](O[C@@H]2c3ccc(c(Cl)c3)Oc3cc4cc(c3O[C@@H]3O[C@@H](CO)[C@@H](O)[C@H](O)[C@@H]3NC(=O)CCCCCCC(C)C)Oc3ccc(cc3Cl)C[C@H]3NC(=O)[C@H](N)c5ccc(O)c(c5)Oc5cc(O)cc(c5)[C@H](NC3=O)C(=O)N[C@H]4C(=O)N[C@H]3C(=O)N[C@@H]2C(=O)N[C@H](C(=O)NCCNCCN)c2cc(O)cc(O[C@H]4O[C@H](CO)[C@@H](O)[C@@H](O)[C@@H]4O)c2-c2cc3ccc2O)O[C@@H](CO)[C@@H](O)[C@@H]1O | 60 mg/kg | 0.25 µg/mL (≈ 0.127 µM) | 0.09 mg/kg
8 | 0.125 µg/mL (≈ 0.061 µM) | 0.125 µg/mL (≈ 0.061 µM) | 0.063 µg/mL (≈ 0.0307 µM) | 0.063 µg/mL (≈ 0.0307 µM) | 0.125 µg/mL (≈ 0.061 µM) | 350000 M⁻¹ |  |  |  |  |  | CC(=O)N[C@@H]1[C@H](O[C@@H]2c3ccc(c(Cl)c3)Oc3cc4cc(c3O[C@@H]3O[C@@H](CO)[C@@H](O)[C@H](O)[C@@H]3NC(=O)CCCCCCC(C)C)Oc3ccc(cc3Cl)C[C@H]3NC(=O)[C@H](N)c5ccc(O)c(c5)Oc5cc(O)cc(c5)[C@H](NC3=O)C(=O)N[C@H]4C(=O)N[C@H]3C(=O)N[C@@H]2C(=O)N[C@H](C(=O)NCCCNCCCNCCCN)c2cc(O)cc(O[C@H]4O[C@H](CO)[C@@H](O)[C@@H](O)[C@@H]4O)c2-c2cc3ccc2O)O[C@@H](CO)[C@@H](O)[C@@H]1O | 80 mg/kg | 0.125 µg/mL (≈ 0.061 µM) | 0.06 mg/kg
9 | 0.063 µg/mL (≈ 0.0525 µM) | 0.125 µg/mL (≈ 0.104 µM) | 0.016 µg/mL (≈ 0.0133 µM) | 0.125 µg/mL (≈ 0.104 µM) | 0.125 µg/mL (≈ 0.104 µM) |  | 128 µg/mL (≈ 107 µM) | 64 µg/mL (≈ 53.4 µM) |  | > 128 µg/mL | 0.13 µg/mL (≈ 0.108 µM) | N[C@H]1C(=O)N[C@@H]2Cc3ccc(c(Cl)c3)Oc3cc4cc(c3O)Oc3ccc(cc3Cl)[C@@H](O)[C@@H]3NC(=O)[C@H](NC(=O)[C@@H]4NC(=O)[C@@H](NC2=O)c2cc(O)cc(c2)Oc2cc1ccc2O)c1ccc(O)c(c1)-c1c(O)cc(O)cc1[C@@H](C(=O)O)NC3=O [TEICOPLANIN AGLYCON] |  | 0.25 µg/mL (≈ 0.209 µM) | 0.95 mg/kg
10 | 0.063 µg/mL (≈ 0.047 µM) | 0.125 µg/mL (≈ 0.0932 µM) | 0.063 µg/mL (≈ 0.047 µM) | 0.063 µg/mL (≈ 0.047 µM) | 0.125 µg/mL (≈ 0.0932 µM) |  | 128 µg/mL (≈ 95.4 µM) | 4 µg/mL (≈ 2.98 µM) | 75000 M⁻¹ | 64 µg/mL (≈ 47.7 µM) |  | NCCNCCCNCCNC(=O)[C@H]1NC(=O)[C@H]2NC(=O)[C@H](NC(=O)[C@@H]3NC(=O)[C@H]4NC(=O)[C@@H](Cc5ccc(c(Cl)c5)Oc5cc3cc(c5O)Oc3ccc(cc3Cl)[C@H]2O)NC(=O)[C@H](N)c2ccc(O)c(c2)Oc2cc(O)cc4c2)c2ccc(O)c(c2)-c2c(O)cc(O)cc21 |  | 0.063 µg/mL (≈ 0.047 µM) | 
